Rows were chosen to be rich in hits. Some 4.6% of all compounds tested hit in one or more screens of this group.
PfM18AAP inh: PfM18AAP enzyme inhibition; actives 1.2% (n = 290,000); recombinant PfM18AAP, H-Glu-NHMec fluorogenic cleavage; AID 1822; inhibition, % at 7.35 µM;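 active = inhibition above the campaign mean inhibition over all tested compounds plus 3 SD, cut at about 28% in these data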;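 note: 0% = plate median of test compound wells and 100% = 2 mM ZnCl2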
HDAC3 inhib: inhibitors of human histone deacetylase 3. actives 0.15% (n = 320,000). AID 2718. O15379. recombinant HDAC3, fluorogenic peptide/trypsin coupled, fluorescence. inhibition, % at 8.3 µM; in the data active = inhibition above about 26%, passing the limit was not always enough
ALR inh: human ALR oxidase inhibition via reduced H2O2; actives 3.8% (n = 290,000); purified ALR, DTT oxidation, H2O2 HRP-luminol luminescence; P55789; AID 485317; inhibition, % (no concentration beside the values);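 active = mean replicate inhibition above about 79%, with every replicate also reaching it, limit read from the data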
FAS-TE inh: FAS thioesterase (human) inhibition; P49327; actives 0.67% (n = 360,000); inhibition, % at 15 µM; AID 602261; recombinant FAS-TE, OMFH fluorogenic substrate, fluorescence endpoint;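 active = compounds whose normalised, plate-corrected inhibition of enzyme fluorescence in the single-dose primary screen is 50% or more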;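 note: 0% = DMSO with enzyme and 100% = substrate without enzyme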
Rtt109 HAT inh: inhibitors of Candida albicans Rtt109/Vps75 histone acetyltransferase. Q5AAJ8. inhibition, % at 34.9 µM. purified Rtt109/Vps75, ThioGlo CoA-SH fluorescence, 4 h. AID 540336. actives 0.16% (n = 330,000);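 active = inhibition of at least 50% in every replicate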
UCH37 inh: inhibitors of human deubiquitinating enzyme UCH37. inhibition, % (no concentration beside the values). purified proteasome/UCH37, Ub-AMC cleavage fluorescence. actives 0.33% (n = 330,000). AID 588478. Q9Y5K5;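 active = mean inhibition over replicate wells above about 20%, limit read from the data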;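 note: 0% = compound-free wells with enzyme and 100% = wells lacking proteasome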
Target sequence (Q9Y5K5 whole entry, looked up): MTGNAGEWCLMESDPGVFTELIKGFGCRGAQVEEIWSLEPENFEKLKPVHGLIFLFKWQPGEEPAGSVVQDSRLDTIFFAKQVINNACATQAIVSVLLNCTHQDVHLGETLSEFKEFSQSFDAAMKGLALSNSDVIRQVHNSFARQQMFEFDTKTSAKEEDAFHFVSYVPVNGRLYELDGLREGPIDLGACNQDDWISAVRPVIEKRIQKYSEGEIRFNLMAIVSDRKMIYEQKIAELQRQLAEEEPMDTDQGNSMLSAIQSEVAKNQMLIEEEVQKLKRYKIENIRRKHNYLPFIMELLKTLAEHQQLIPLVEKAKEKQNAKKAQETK
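Signal – fluorescence, ex 355 nm, em 460 nm · System – Proteasome-bound UCH37 · Input – 0.15 nM proteasome as dispensed · Timing – 30 min preincubation with enzyme, 25 min cleavage at room temperature · Read-out basis – percent inhibition of cleavage signal versus uninhibited and no-proteasome wells · Medium – Tris-HCl pH 7.4 with ATP-MgCl2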
The depositor's hits bear a star; ? = inconclusive; nt = no result given.

SMILES	PfM18AAP inh	HDAC3 inhib	ALR inh	FAS-TE inh	Rtt109 HAT inh	UCH37 inh
CC1=C(C#N)C(=O)NC(=O)/C1=C\c1ccc(-c2ccc(C)cc2[N+](=O)[O-])o1	25	nt	nt	2	5	10
O=C(O)CCN1C(=O)/C(=C\c2cccc(OCc3ccccc3)c2)SC1=S	6	-3	-3	-101	9	8
O=C(CSc1n[nH]c(-c2ccncc2)n1)c1ccccc1	1	0	26	-7	-4	1
Cc1ccc(S(=O)(=O)Nc2cccc(-c3ccc(N4CCCCCC4)nn3)c2)cc1C	6	-8	-3	39	2	6
Cc1ccc(CC(=O)O/N=C(\N)c2cccc([N+](=O)[O-])c2)cc1	0	1	-3	23	10	4
Cc1cc(Br)c(OCc2ccc(C(=O)NN=C3CC(=O)CC(C)(C)C3)cc2)c(Br)c1	nt	nt	nt	nt	nt	-1
Cc1cc(C=NNC(=O)c2ccncc2)c(C)n1-c1ccccc1	nt	nt	nt	nt	nt	12
COc1cc(C2Oc3cc(C4Oc5cc(O)cc(O)c5C(=O)C4O)ccc3OC2CO)ccc1O (stereo unspecified)	-2	11	74	-2	4	3
CCOc1ccc(S(=O)(=O)NCCC(=O)N2CCN(c3ccc(OC)cc3)CC2)cc1	-4	-2	77*	4	-2	1
O=C1C(=O)N(c2ccc(O)cc2)C(c2ccccc2[N+](=O)[O-])/C1=C(\O)c1ccccc1 (stereo unspecified)	-1	1	85*	-4	4	13
O=C(N/N=C1/C(=O)c2cccc3cccc1c23)c1ccc(Cl)cc1	5	-1	-2	12	12	nt
COc1cccc(C2CC(=O)N3CN(c4ccccc4F)CSC3=C2C#N)c1 (stereo unspecified)	15	nt	-27	6	7	7
CCOc1cc(C(=O)NC)cc(OCC)c1OCC	-5	-6	-3	-4	7	2
CCN(CC)c1ccc(-n2cc3c(=O)n(C)c(=O)n(C)c3c2)cc1	6	-31	73	-1	2	-92
CCc1nnc(N/N=C/c2ccc(O)c(OC)c2)n1N	-1	-2	nt	-4	3	nt
Cc1ccc(SCc2cc(=O)[nH]c(N3CCN(C)CC3)n2)cc1	8	-1	-13	-6	4	27*
COc1ccc(-c2c(-c3ccc(O)cc3O)n[nH]c2C)cc1OC	7	-10	88*	-16	7	0
CC(C)c1ccc(/C=C2\C(=N)N3N=C(CC(=O)N4CCCCC4)SC3=NC2=O)cc1	-1	6	96*	1	-10	5
CC(C)CC1(C(=O)O)NC(c2ccccc2O)C2C(=O)N(C(C)C)C(=O)C21 (stereo unspecified)	-12	1	93*	0	-6	2
COc1cc(NC2c3ccccc3C(=O)N2c2cc(C)ccn2)cc(OC)c1OC (stereo unspecified)	7	2	95*	-4	-17	3
O=C(O)c1[nH]c2ccccc2c1NS(=O)(=O)c1ccc(F)cc1	-3	-7	94*	-15	3	-3
CCc1ccc(NC(=O)c2nc(S(=O)(=O)Cc3ccccc3)ncc2Cl)cc1	-39	-2	-5	49	3	nt
O=C(Nc1ccccc1)ON=C(c1ccccc1)c1ccccn1	nt	nt	nt	nt	nt	5
Cc1c(C(=O)O)cccc1-n1c(C)cc(C=NNC(=O)c2cc3ccccc3o2)c1C	nt	nt	nt	nt	nt	3
CC(C)c1ccc(/C=c2\sc3nc(-c4ccncc4)nn3c2=O)cc1	-17	-8	87*	-9	2	nt
SMILES	PfM18AAP inh	HDAC3 inhib	ALR inh	FAS-TE inh	Rtt109 HAT inh	UCH37 inh
COc1ccc(C2c3[nH]c4ccccc4c3C[C@H]3C(=O)N(C)CC(=O)N23)cc1OC (stereo partly specified)	4	?	98*	0	2	3
CS(=O)(=O)c1nsc2nc(=O)c(/C=C3\C=Nc4ccccc43)c(N)n12	-9	6	90*	-3	8	2
O=C(Cc1c[nH]c2ccccc12)NN=Cc1ccccc1O	nt	nt	nt	nt	nt	-10
CCC(C)NC(=O)CS(=O)Cc1nc(-c2ccccc2C)oc1C (stereo unspecified)	3	8	98*	-5	-3	1
CCC1C(C#N)=C(SCC(N)=O)NC2=C1C(=O)CC(C)(C)C2 (stereo unspecified)	-4	4	97*	4	nt	-48
COc1ccc(C=NNc2nc3ccccc3o2)cc1O	nt	nt	nt	nt	nt	4
Cc1ccc(O)c(CCc2ccc(O)cc2)n1	-1	4	94*	-2	-2	-3
O=C(COc1cccc2ccccc12)NN=C/C=C/c1ccccc1	nt	nt	nt	nt	nt	0
Cc1ccc(-c2nn(CCC(=O)O)cc2/C=C\C(=O)c2ccc(Br)cc2)cc1	-1	17	97*	6	-1	8
COc1cc(C=NNc2ccc(C(F)(F)F)cn2)ccc1O	nt	nt	nt	nt	nt	6
C/C=C/C(=O)Nc1nnc(-c2ccccc2C)s1	3	1	98*	-2	-4	2
Cc1ccc(Nc2cc(C)nn2-c2nc(C)cc(=O)[nH]2)cc1	-5	-1	92*	-10	13	1
O=C(Nc1nc(-c2ccccc2)c(-c2ccccc2)o1)c1ccc(F)cc1	-1	8	3	12	9	-1
CCOc1ccc(N/N=C(/C#N)C(N)=O)cc1	16	1	98*	-6	13	nt

Screens: PubChem BioAssay, several laboratories
